Results of several laboratories.
GSK3B: Glycogen synthase kinase-3 beta (GSK3B, Homo sapiens, UniProt P49841)
AVPR1A: Vasopressin V1a receptor (AVPR1A, Homo sapiens, UniProt P37288)
PDK2: [Pyruvate dehydrogenase (acetyl-transferring)] kinase isozyme 2, mitochondrial (PDK2, Homo sapiens, UniProt Q15119)
PTGS2: Prostaglandin G/H synthase 2 (PTGS2, Ovis aries, UniProt P79208)

For O=C(C1CCCCC1)N1CC(=O)N2CCc3ccccc3C2C1 (centres unmarked), the inhibition was 8.2% (GSK3B; enzyme activity; inhibitor; ADP detection; 100 µM).
O=C1N=C(N2CCCCN2)S/C1=C\c1ccc(F)cc1O has an inhibition of less than 10% (AVPR1A; ligand displacement; radioligand; 10 µM).
CNc1cc(Oc2cc(C(=O)Nc3cc(N4CCN(C)CC4)cc(C(F)(F)F)c3)ccc2C)ncn1 gave an inhibition of -98.4% (1-phosphatidylinositol 3-phosphate 5-kinase (PIKFYVE, Homo sapiens, UniProt Q9Y2I7); target engagement in cells; inhibitor; chemoproteomics; Huh-7; 1 µM).
CC/C(=N\NC(=O)NCc1cccc(O)c1)c1ccc(O)c(C)c1O has an inhibition of -2.1% (PDK2; enzyme activity; inhibitor; 0.1 µM).
With O=C(c1ccc(Cl)cc1)N(Cc1ccccc1)C1CCCCC1 the inhibition was 18.7% (Motilin receptor (MLNR, Homo sapiens, UniProt O43193); cell-free assay; 10 µM).
Ic1cccc2cnccc12 has an inhibition of 2% (Protein mono-ADP-ribosyltransferase TIPARP (TIPARP, Homo sapiens, UniProt Q7Z3E1); enzyme activity; inhibitor; 10 µM).
The inhibition of C[C@@H]1CN(c2c(F)c(N)c3c(=O)c(C(=O)O)cn(C4CC4)c3c2F)C[C@H](C)N1 is reported as 14% (GSK3B; enzyme activity; inhibitor; ADP detection; 100 µM).
With O=C(CSc1nc2nccnc2c(=O)n1CCc1ccccc1)Nc1nccs1 the inhibition was -11% (Phosphatidylinositol 4-kinase type 2-beta (PI4K2B, Homo sapiens, UniProt Q8TCG2); enzyme activity; inhibitor; 10 µM).
Cc1[nH]c(=O)c(C#N)cc1-c1ccncc1 has an inhibition of 27.6% (GSK3B; enzyme activity; inhibitor; ADP detection; 100 µM).
With COc1cc(NC(C)=O)c(Cl)cc1C(=O)Nc1nccs1 the inhibition was -0.8% (AVPR1A; cell-free assay; 10 µM).
CN1CC(Oc2cnc(C#N)cc2-c2ccn3nc(NC(=O)C4CC4)cc3c2)C1 gave an inhibition of 17% (PDK2; enzyme activity; inhibitor; 1 µM).
With CN(C)C1CCN(CC#Cc2nn(C3CCCC3)c3nc(NCc4ccccc4)ncc23)C1 (centres unmarked) the inhibition was -2% (MAP kinase-activated protein kinase 2 (MAPKAPK2, Homo sapiens, UniProt P49137); enzyme activity; inhibitor; FRET; 0.1 µM).
For Oc1cccc(Nc2nc(-c3ccc(F)cc3F)cs2)c1, the inhibition was 1.2% (AVPR1A; cell-free assay; 10 µM).
CCc1cccc2c3c([nH]c12)C(CC)(CC(=O)O)OCC3 (centres unmarked) has an inhibition of 40.8% (GSK3B; enzyme activity; inhibitor; ADP detection; 100 µM).
The inhibition of C[C@@H]1O[C@@H](OC[C@H]2O[C@@H](Oc3c(-c4ccc(O)cc4)oc4cc(O)cc(O)c4c3=O)[C@H](O[C@@H]3O[C@H](CO)[C@@H](O)[C@H](O)[C@H]3O)[C@@H](O)[C@@H]2O)[C@H](O)[C@H](O)[C@H]1O is reported as 53.8% (PTGS2; enzyme activity; inhibitor; absorbance; 50 µM).
O=c1c(-c2ccc(O)cc2)coc2cc(O)ccc12 has an inhibition of 59.2% (GSK3B; enzyme activity; inhibitor; ADP detection; 100 µM).
With C[C@@H]1O[C@@H](OC[C@H]2O[C@@H](O[C@H]3[C@H](Oc4c(-c5ccc(O)cc5)oc5cc(O)cc(O)c5c4=O)O[C@H](CO)[C@@H](O)[C@@H]3O)[C@H](O)[C@@H](O)[C@@H]2O)[C@H](O)[C@H](O)[C@H]1O the inhibition was 57.5% (PTGS2; enzyme activity; inhibitor; absorbance; 50 µM).
For CC(=O)c1nn(CC(=O)N2C[C@H](F)C[C@H]2C(=O)Nc2cccc(Br)n2)c2ccc(-c3cnc(C)nc3)cc12, the inhibition was 0.4% (Cathepsin G (CTSG, Homo sapiens, UniProt P08311); enzyme activity; inhibitor; 10 µM).
The inhibition of CC(=O)NCCc1ccc(O)c(-c2c(O)c(O)c3c(c2O)C(=O)c2c(cc(O)c(C(=O)O)c2C(=O)O)C3=O)c1 is reported as 75.3% (GSK3B; enzyme activity; inhibitor; ADP detection; 100 µM).
For C[C@@H]1O[C@@H](O[C@H]2[C@H](Oc3c(-c4ccc(O)cc4)oc4cc(O)cc(O)c4c3=O)O[C@H](CO[C@@H]3O[C@H](CO)[C@@H](O)[C@H](O)[C@H]3O)[C@@H](O)[C@@H]2O)[C@H](O)[C@H](O)[C@H]1O, the inhibition was 57.7% (PTGS2; enzyme activity; inhibitor; absorbance; 50 µM).
